NR2E3 ag-1: activates human NR2E3 receptor | inhibition of corepressor binding, % at 3.98 µM | 360,000 compounds, 0.35% hits | Q9Y5X4 | CHO-S Gal4-NCOR/VP16-NR2E3 two-hybrid, luciferase;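 active means inhibition above the mean of all tested compounds plus 3 SD, cut at about 70% in these data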;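 further: higher means lower luciferase signal from less NR2E3 corepressor binding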
NR1D1 modulator: Rev-erb alpha (human) modulation; P20393; Rev-erbα–FITC-DNA binding, fluorescence polarization, 90 min; activity, % at 10 µM; 370,000 compounds, 0.79% hits;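 active means activity above about 14%, limit read from the data; passing the limit was not always enough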
Target sequence (P20393 whole entry, looked up): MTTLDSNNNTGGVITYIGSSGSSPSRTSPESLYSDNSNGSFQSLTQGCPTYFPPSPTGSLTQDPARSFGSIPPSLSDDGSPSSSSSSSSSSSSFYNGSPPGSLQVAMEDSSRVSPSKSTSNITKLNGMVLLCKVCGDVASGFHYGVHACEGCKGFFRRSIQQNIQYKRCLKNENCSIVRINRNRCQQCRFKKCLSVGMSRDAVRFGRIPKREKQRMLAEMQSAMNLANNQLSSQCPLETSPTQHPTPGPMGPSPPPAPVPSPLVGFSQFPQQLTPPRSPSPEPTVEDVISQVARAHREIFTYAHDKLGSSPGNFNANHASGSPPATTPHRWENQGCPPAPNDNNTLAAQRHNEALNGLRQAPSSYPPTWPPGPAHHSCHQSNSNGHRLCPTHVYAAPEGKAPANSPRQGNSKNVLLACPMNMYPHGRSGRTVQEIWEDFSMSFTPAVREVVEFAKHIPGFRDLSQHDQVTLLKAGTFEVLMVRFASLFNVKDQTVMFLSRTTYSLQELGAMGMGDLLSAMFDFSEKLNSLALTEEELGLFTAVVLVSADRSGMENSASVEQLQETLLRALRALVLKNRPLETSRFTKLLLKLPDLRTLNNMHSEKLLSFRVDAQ
NR2E3 ag-2: NR2E3 (human) agonism; 320,000 compounds, 0.12% hits; AID 2300; inhibition of corepressor binding, % at 4.78 µM; GST-NR2E3/biotin-RetCOR TR-FRET, 1536-well; Q9Y5X4;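 active means percent inhibition above the cutoff of mean plus 3 SD of all tested compounds, set per screening campaign, cut at about 20% in these data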
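Material: NR2E3–RetCOR corepressor complex | Quantity: 1.35 nM GST-tagged NR2E3 final | Schedule: 5 h at 4 °C | Replication: Singlicate compound wells | Reagent: RetCOR corepressor, biotinylated, 7 nM | Controls: Biotin wells as high control, 0.6% DMSO wells as low control | Signal: TR-FRET, Eu(K)-anti-GST donor, streptavidin-D2 acceptor, ex 340, em 617/671 nm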
PG9 binder: binds the HIV-1 gp120 antibody PG9. TR-FRET gp120-PG9 antibody binding. 360,000 compounds, 0.43% hits. inhibition, % at 6.7 µM; in the data active means inhibition above about 8.5%
NR2E3 ag conf: NR2E3 agonism confirmed in two-hybrid assay; CHO-S mammalian two-hybrid NR2E3-NCOR, luciferase luminescence; 2,300 compounds, 51% hits; inhibition, % at 3.98 µM; shares compounds with NR2E3 ag-1;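 active means average inhibition above a cutoff equal to the mean inhibition of all tested compounds plus one SD, cut at about 70% in these data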
VP16 counter: reduces GAL4-VP16 reporter signal in NR2E3 counterscreen. shares compounds with NR2E3 ag-1. inhibition, % at 3.98 µM. CHO-S GAL4-VP16 luciferase reporter, luminescence. 2,300 compounds, 29% hits. AID 624379;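 active means mean inhibition above a cutoff equal to the average over all tested compounds plus one standard deviation, cut at about 70% in these data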;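 further: luciferase from a UAS reporter driven by GAL4-VP16 transactivation; higher means less reporter light so more repression of VP16 activity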
Large screens that a line does not name were inactive (follow-up assays come after a bar, where shown). An excerpt weighted towards active compounds, which were near 1.4% of everything screened.

O=c1c2cnn(-c3ccccc3)c2nc(-c2cccs2)n1-c1cccc(Cl)c1	none
CC(C)(C)c1ccc(C(=O)N2CCC2(C)C(=O)Nc2cccc3ncccc23)cc1 (stereo not drawn)	none (no result: NR2E3 ag-2)
Cc1cnc(C(=O)Nc2cccc3cccnc23)cn1	NR2E3 ag-1 77 (no result: NR2E3 ag-2) | NR2E3 ag conf inactive | VP16 counter inactive
C[C@@H]1ON(C)[C@H]2C[C@H]3c4cc(N5CCCCC5)ccc4CCN3C[C@@H]12	none (no result: NR2E3 ag-1, NR2E3 ag-2)
CC(C)(C)c1ccc(-c2noc(CCC(=O)Nc3cccnc3)n2)cc1	NR2E3 ag-1 84 | NR2E3 ag conf 75 | VP16 counter 79
CC(C)C[C@H](NC(=O)C1CCCC1)C(=O)N1CCC[C@H]1C(=O)NCc1ccccc1	none (no result: NR2E3 ag-1, NR2E3 ag-2)
O=C(NCc1cccs1)c1csc([C@@H]2C[C@H](O)[C@@H](CO)O2)n1	none (no result: NR2E3 ag-2)
Cc1noc(C)c1S(=O)(=O)Nc1ccc(C(=O)N2CCN(c3ccc(Cl)cc3)CC2)cc1	none | NR2E3 ag conf 85.8 | VP16 counter inactive
Cc1cc(NC(=O)CSc2ccc3nnc(-c4ccc(Cl)cc4)n3n2)no1	none
COc1ccc(-c2ccc(C(=O)NCc3ccc(F)c(F)c3)c3occc23)c(C)c1	none (no result: NR2E3 ag-2)
CCNC(=O)N1CCN(c2ccc(N3CCN(C(=O)NCC)[C@@H](C)C3)c(C)c2)[C@H](C)C1	none (no result: NR2E3 ag-1, NR2E3 ag-2)
N=C1SC(c2ccccc2)C(=O)N1c1ncc(Cc2ccccc2)s1 (stereo not drawn)	NR2E3 ag-1 70.7 | NR2E3 ag conf inactive | VP16 counter inactive
COc1ccccc1C(=O)N(CCC1CCCN1C)c1nc2ccccc2s1 (stereo not drawn)	none | NR2E3 ag conf inactive | VP16 counter inactive
COc1cc(-c2ccc3c(=O)c4ccccc4n(C)c3c2)cc(OC)c1OC	none
COC(=O)c1c(NC(=S)NC(=O)c2ccco2)sc2c1CCCC2	none
C=CCn1c(SCC(=O)N2CC(=O)Nc3ccccc32)nc2scc(-c3ccccc3)c2c1=O	none
COc1ccc(/C=C2\SC(=N)N(c3nccs3)C2=O)cc1OC	NR2E3 ag-1 74.1 | NR2E3 ag conf inactive | VP16 counter inactive
O=[N+]([O-])c1ccc(NN=Cc2cccc3ccccc23)cc1	none (no result: NR2E3 ag-2)
COc1cccc(NC(=O)Nc2nc3ncccn3c2-c2ccc(C(F)(F)F)cc2)c1	none (no result: NR2E3 ag-1, NR2E3 ag-2, PG9 binder)
Clc1cc2cccnc2c2ncccc12	NR2E3 ag-1 83 | NR2E3 ag conf 95 | VP16 counter inactive
O=C(Nc1ccc(S(=O)(=O)N2CCCC2)cc1)c1ccc(CN2CCc3ccccc3C2)cc1	none | NR2E3 ag conf inactive | VP16 counter inactive
O=c1[nH]c(SCc2n[nH]c(=S)n2-c2ccccc2)nc2ccccc12	none
CCC(=O)N1CCCc2cc(S(=O)(=O)N3CCN(c4ncccn4)CC3)ccc21	none
CC1(NC(=O)c2ccc(C#Cc3cccc(F)c3)cn2)COC1	none (no result: NR2E3 ag-1, NR2E3 ag-2, PG9 binder)
Cc1c(C)c2cccnc2c2ncccc12	NR2E3 ag-1 79 (no result: NR1D1 modulator, PG9 binder) | NR2E3 ag conf inactive | VP16 counter inactive
COc1ccc2c(c1)CCCN2C(=O)C1CCCN(S(=O)(=O)c2c(C(C)C)cc(C(C)C)cc2C(C)C)C1 (stereo not drawn)	none (no result: NR2E3 ag-1, NR2E3 ag-2, PG9 binder)
CNC(=O)CCc1nc(-c2ccc(C(C)(C)C)cc2)no1	none | NR2E3 ag conf 71 | VP16 counter 76
Cn1nccc1C(=O)NC1CCCc2c1cnn2-c1ccc(C(C)(C)C)cc1 (stereo not drawn)	NR2E3 ag-1 106.0 | NR2E3 ag conf 95.1 | VP16 counter 83.6
Nc1c(C(=O)Nc2ccccc2)sc2nc(N3CCOCC3)c3c(c12)CCCC3	none (no result: NR2E3 ag-2)
C=CCSc1nsc(NC(=O)Nc2ccc(F)cc2)n1	NR2E3 ag-1 93.4 | NR2E3 ag conf 100.3 | VP16 counter 87.8
Cc1ccc(S(=O)(=O)Nc2ccc(N3CCCCC3)cc2)cc1	none
CC(=O)Nc1cccc(-c2ccnc3c2CC(C)(C(=O)NCc2ccncc2)O3)c1 (stereo not drawn)	none (no result: NR2E3 ag-2)
O=S(=O)(c1cccc(Br)c1)N1CCN(c2ccnc3cc(Cl)ccc23)CC1	none | NR2E3 ag conf inactive | VP16 counter inactive
CN(C)C(=O)CCc1nc(-c2ccc(C(C)(C)C)cc2)no1	none
Cc1ccc(C(=O)NC2CCCCN(C(C)C)C2=O)cc1 (stereo not drawn)	none (no result: NR2E3 ag-1, NR2E3 ag-2, PG9 binder)
OC(Cc1ccnc2ccccc12)C(Cl)(Cl)Cl (stereo not drawn)	none (no result: NR2E3 ag-2) | NR2E3 ag conf inactive | VP16 counter inactive

Screening data: PubChem BioAssay, several laboratories
